Reference: ChEMBL document CHEMBL3108717, “Dysideanones A-C, unusual sesquiterpene quinones from the South China Sea sponge Dysidea avara” (J Nat Prod, 2014)
Converted amounts (≈) assume the structure as drawn. The source made the active and inactive calls. The calls are words filed in the database; no cut-off is given here.

Tests used:
HeLa = assay: Cytotoxicity against human HeLa cells after 48 hrs by MTT assay; assay type: functional, cell-based
In short: (§1)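 MTT assay. Cells grown in RPMI1640 or DMEM with 10% fetal bovine serum at 37 °C, 5% CO2. Adherent cells allowed to attach 12 h before dosing; suspended cells seeded at dosing, initial density 1 × 10^5 cells/mL. Tested at 1, 10, 50 and 100 μM for 48 h in triplicate, 5-fluorouracil as positive control. Cells solubilized with DMSO, OD read at 595 nm. IC50 taken from mean-OD versus concentration curves.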

Aspergillus niger = assay: Antifungal activity against Aspergillus niger at 1 mg/mL; assay type: functional, organism-based
HepG2 = assay: Cytotoxicity against human HepG2 cells after 48 hrs by MTT assay; assay type: functional, cell-based; conditions: HepG2, 48 h; in short: as §1
Rhodotorula glutinis = assay: Antifungal activity against Rhodotorula glutinis at 1 mg/mL; assay type: functional, organism-based
Candida albicans = assay: Antifungal activity against Candida albicans at 1 mg/mL; assay type: functional, organism-based
Bacillus subtilis = assay: Antibacterial activity against Bacillus subtilis at 1 mg/mL; assay type: functional, organism-based
Staphylococcus aureus [1] = assay: Antibacterial activity against Staphylococcus aureus at 1 mg/mL; assay type: functional, organism-based
Staphylococcus aureus [2] = assay: Antibacterial activity against methicillin/multi-drug-resistant Staphylococcus aureus assessed as growth inhibition; assay type: functional

SMILES | IC50 (HeLa) [µM] | Activity (Aspergillus niger) | IC50 (HepG2) [µM] | Activity (Rhodotorula glutinis) | Activity (Candida albicans) | Activity (Bacillus subtilis) | Activity (Staphylococcus aureus [1]) | MIC50 (Staphylococcus aureus [2]) [µg/mL]
C=C1CC[C@@H]2C3=C(C[C@]4(C)[C@@H](C)CC[C@@]1(C)[C@@H]24)C(=O)C(OCC)=CC3=O | 7.1 | inactive | 9.4 | inactive | inactive | inactive | inactive | –
O=c1[nH]cc(F)c(=O)[nH]1 [FLUOROURACIL] | 2.3 | – | 7.6 | – | – | – | – | –
C=C1[C@H]2C[C@]3(C)C(C)=CCC[C@H]3[C@]1(C)CC1=C2C(=O)C=C(OCC)C1=O | – | – | – | – | – | – | – | 0.2 (≈ 0.567 µM)
CC1=CCC[C@H]2[C@]3(C)CC4=CC(=O)C=C[C@@]4(O)[C@]3(C)CC[C@]12C | – | inactive | – | inactive | inactive | inactive | inactive | –
CC1=CC[C@H]2[C@H]3[C@](C)(CC4=CC(=O)C=C[C@@]42O)[C@@H](C)CC[C@]13C | – | inactive | – | inactive | inactive | inactive | inactive | –
